Among the data in ChEMBL document CHEMBL1123804, “Beta-substituted cysteines as sequestering agents for ethanol-derived acetaldehyde in vivo” (1987) are Excreted values, retold here.

Common to all, as to assay type: functional
The subject of assay [1] is Rattus norvegicus. As to the kind of experiment: Compound tested for the percentage of administered dose excreted in rat urine was determined in 0-24 hr. The procedure, abridged:
(§1)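 Labeled material (14C on the acetaldehyde part, with unlabeled carrier, in water) was dosed at 8.0 mmol/kg, 1.0 mL/100 g, to two overnight-fasted male Sprague-Dawley-descent rats (207 g, 247 g) kept in all-glass metabolism cages. Urine was collected separately at 2, 4, 8, 16 and 24 h. Duplicate samples were counted by liquid scintillation, and results are averaged ± SD across the two animals.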

In assay [2] the test system is Rattus norvegicus. The assay is described as follows: Compound tested for the percentage of administered dose excreted in rat urine was determined in 0-2 hr. The procedure, abridged: as §1
For assay [3], the system named is Rattus norvegicus. The assay is described as follows: Compound tested for the percentage of administered dose excreted in rat urine was determined in 16-24h. The procedure, abridged: as §1
Assay [4] has as its system Rattus norvegicus. The assay is described as follows: Compound tested for the percentage of administered dose excreted in rat urine was determined in 2-4h. The procedure, abridged:
as §1

Assay [5] deals with Rattus norvegicus. As to the kind of experiment: Compound tested for the percentage of administered dose excreted in rat urine was determined in 4-8h. The procedure, abridged:
as §1

Assay [6] has as its system Rattus norvegicus. As to the kind of experiment: Compound tested for the percentage of administered dose excreted in rat urine was determined in 8-16h. The procedure, abridged:
as §1

Assay [7] relates to Rattus norvegicus. As to the kind of experiment: Compound tested for the percentage of administration dose excreted in rat feces was determined in 0-24 hr. The procedure, abridged:
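A radiolabeled dose (14C in the acetaldehyde moiety, with carrier, in water) of 8.0 mmol/kg at 1.0 mL/100 g went to two overnight-fasted male Sprague-Dawley-descent rats (207 g, 247 g) in all-glass metabolism cages. Feces collected over 24 h were lyophilized and pulverized, and 250-mg samples were combusted to 14CO2 for scintillation counting. Values are the mean ± SD of two animals.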

The species entered for assay [8] is Rattus norvegicus. The assay is described as follows: Compound tested for the percentage of CO2 expired in rat was determined in 4-8h. The procedure, abridged: (§2)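 14C label on the acetaldehyde moiety, diluted with unlabeled carrier in water and given at 8.0 mmol/kg (1.0 mL/100 g; radioactivity of the solution counted in duplicate). Two male Sprague-Dawley-descent rats (207 g, 247 g) were fasted overnight and housed in all-glass metabolism cages. Expired CO2 went into two successive cold methoxyethanol/ethanolamine (2:1) traps, sampled at 2, 4, 8, 16 and 24 h. Duplicates were counted by liquid scintillation, and values are the mean ± SD of two animals.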

Assay [9] is filed under the species Rattus norvegicus. As to the kind of experiment: Compound tested for the percentage of CO2 expired in rat was determined in 8-16h. The procedure, abridged:
as §2

The species named for assay [10] is Rattus norvegicus. The assay is described as follows: Compound tested for the percentage of CO2 expired in rat was determined in 0-2 hr. The procedure, abridged: as §2
The species named for assay [11] is Rattus norvegicus. As to the kind of experiment: Compound tested for the percentage of CO2 expired in rat was determined in 16-24h. The procedure, abridged: as §2
The species named for assay [12] is Rattus norvegicus. As to the kind of experiment: Compound tested for the percentage of CO2 expired in rat was determined in 2-4h. The procedure, abridged:
as §2

The species entered for assay [13] is Rattus norvegicus. The assay is described as follows: Compound tested for the percentage of CO2 expired in rat was determined in 0-24 hr. The procedure, abridged:
as §2

`CC1N[C@@H](C(=O)O)C(C)(C)S1` (stereo partly drawn): the Excreted in the assay on Rattus norvegicus [1] was found to be 79.2%; in the assay on Rattus norvegicus [2], 36.3%; with Rattus norvegicus [3], 1.18%; with Rattus norvegicus [4], 25.9%; in the assay on Rattus norvegicus [5] it was 12.7%; in the assay with Rattus norvegicus [6], 3.12%. Moreover, the Excreted is listed as 1.38% with Rattus norvegicus [7]; 1.36% in the assay filed under Rattus norvegicus [8]; 0.48% in the assay filed under Rattus norvegicus [9]; 2.01% in the assay filed under Rattus norvegicus [10]; 0.28% in the assay listed under Rattus norvegicus [11]; 1.7% in the assay listed under Rattus norvegicus [12]. The Excreted in the assay filed under Rattus norvegicus [13] came out at 5.83%.
